TCR-CD3 inh – human TCR-CD3 binding inhibition | TAMRA-labeled TCR probe fluorescence, biochemical | inhibition, % at 9.4 µM | hit rate 0.37% among 360,000;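 note: recombinant mutant TCR 2C K166C tagged with TAMRA read by polarization; 0% = receptor in buffer alone and 100% = receptor with positive control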
Tn6 DDE FP – DD(E)-Tn6 binding inhibition, primary FP screen. P02675. Fibrin DD(E) TRITC-Tn6 fluorescence polarization displacement. inhibition, % at 8.3 µM. hit rate 0.21% among 370,000. AID 720509;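 active = inhibition above a per-campaign cutoff: mean of compounds within control limits plus 3 SD, cut at about 15% in these data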;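 note: 0% = median of all compound wells on the plate and 100% = blocking peptide control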
Target sequence (P02675 whole entry, looked up): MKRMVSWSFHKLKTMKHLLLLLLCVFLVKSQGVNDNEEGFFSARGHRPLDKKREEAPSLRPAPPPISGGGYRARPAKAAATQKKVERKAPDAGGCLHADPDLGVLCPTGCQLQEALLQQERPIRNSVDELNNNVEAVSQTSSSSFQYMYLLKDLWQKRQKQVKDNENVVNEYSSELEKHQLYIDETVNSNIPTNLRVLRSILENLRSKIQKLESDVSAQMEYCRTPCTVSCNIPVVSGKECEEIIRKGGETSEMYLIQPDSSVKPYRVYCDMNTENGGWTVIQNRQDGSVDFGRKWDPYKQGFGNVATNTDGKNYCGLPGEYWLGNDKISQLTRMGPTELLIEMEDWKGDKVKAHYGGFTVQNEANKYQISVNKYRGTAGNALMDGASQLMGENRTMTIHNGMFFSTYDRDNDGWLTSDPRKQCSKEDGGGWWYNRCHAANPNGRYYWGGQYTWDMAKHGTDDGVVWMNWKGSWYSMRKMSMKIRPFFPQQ
DDE Tn7 FP inh – disrupts Tn7 cyclic peptide binding to fibrin D-Dimer-E complex | P02675 | AID 720508 | hit rate 0.13% among 370,000 | inhibition, % at 8.3 µM | FP displacement of FITC-Tn7 peptide from fibrin DD(E); 0% = median of compound wells per plate;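 active = inhibition above the mean of compounds falling within the control limits plus 3 SD of them, cut at about 14% in these data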;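 note: 0% = plate median of compound wells and 100% = 10 µM Aha-Tn7 peptide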
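Assay system: human fibrin DD(E) protein / Input: 2 µM fibrin DD(E) / Benchmarks: high control of 10 µM Aha-Tn7 peptide / Measured by: fluorescence polarization of the labelled Tn7 tracer / Medium: Tris buffer with calcium and detergent, pH 7.8 / Timing: 10 min compound pre-incubation, 3 h probe incubation at room temperature / Repeats: one replicate per compound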
ABHD4 inh – inhibits mouse alpha/beta hydrolase domain 4; Q8VD66; purified mABHD4, FP-Rh probe fluorescence polarization; inhibition, % at 8.92 µM; hit rate 0.54% among 370,000; AID 720543;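 active = inhibition exceeding the mean over every tested compound plus 3 SD, cut at about 30% in these data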;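 note: 0% = plate median of compound wells and 100% = S159A mutant with DMSO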
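system = mouse ABHD4 enzyme, wild type | medium = HEPES pH 7.0, NaCl, Pluronic buffer | also added = FP-Rh probe | incubation = Enzyme–compound pre-incubation 45 min, then probe 60 min, both 25 °C | technique = fluorescence polarization, excitation 525 nm, emission 598 nm, BODIPY TMR filters | controls = S159A mutant high control, sample median low control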
HTRA1 inh – HTRA1 (human) protease inhibition. Q92743. recombinant HTRA1, FP-rhodamine activity-based probe, fluorescence polarization. inhibition, % at 5.96 µM. hit rate 0.5% among 340,000. AID 504803; in the data active = inhibition above about 36%;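 note: 0% = enzyme with DMSO and 100% = wells lacking enzyme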
HTRA1 inh conf – confirmation of human HTRA1 inhibitors; inhibition, % at 5.96 µM; recombinant HTRA1, FP-rhodamine activity-based probe, fluorescence polarization; AID 540248; shares compounds with HTRA1 inh; hit rate 66% among 1,600;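 active = mean inhibition over three repeats above a set limit taken from the earlier primary screen, cut at about 37% in these data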;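 note: 0% = HTRA1 with DMSO and 100% = wells lacking HTRA1; inhibitors block probe binding so polarization drops and inhibition rises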
BSA TAMRA ctr – interferes with TAMRA-BSA probe, flagging TCR-CD3 hits; shares compounds with TCR-CD3 inh; TAMRA-labeled BSA probe fluorescence counterscreen; inhibition, % at 9.4 µM; hit rate 10% among 1,200; in the data active = inhibition above about 23%;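 note: 0% = buffer low control and 100% = reference high control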
TCR-CD3 conf – TCR-CD3 interaction inhibition, confirmation. hit rate 48% among 1,200. inhibition, % at 9.4 µM. TAMRA-labeled TCR probe fluorescence binding assay. shares compounds with TCR-CD3 inh. AID 652036
DDE Tn6 FP ctr – DD(E)-Tn6 binding inhibition, counter-screen; shares compounds with Tn6 DDE FP; Fibrin DD(E), TRITC-Tn6 fluorescence polarization displacement; 0% = median of compound wells, not DMSO; inhibition, % at 8.3 µM; hit rate 2% among 680; AID 720621;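 active = inhibition above the mean of test compounds lying between the control limits plus 3 SD of those, cut at about 14% in these data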;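 note: 0% = median of compound wells and 100% = wells with Aha-Tn7 blocking peptide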
DDE Tn6 confirm – DD(E)-Tn6 binding inhibition, FP confirmation | FP displacement of TRITC-Tn6 peptide from DD(E); 0% = per-plate median of test wells | AID 720631 | hit rate 10% among 680 | inhibition, % at 8.3 µM | shares compounds with Tn6 DDE FP;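 active = inhibition above the mean of compounds lying within the control limits plus 3 SD, cut at about 16% in these data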;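 note: 100% = high control wells holding a competing inhibitor peptide at 10 µM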
mABHD4 conf – confirmation of mouse ABHD4 inhibitors; shares compounds with ABHD4 inh; purified mABHD4, FP-Rh probe fluorescence polarization; inhibition, % at 8.92 µM; hit rate 55% among 1,800; AID 720658;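 active = mean inhibition across replicates above the hit cutoff set in the primary screen, cut at about 30% in these data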;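 note: 0% = wild-type ABHD4 with DMSO and 100% = catalytically dead S159A mutant with DMSO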
The depositor's hits bear a star; . = not tested or not shown; + = active, no number. Compounds with a hit are over-represented: about 1.3% of the library has one in this group of screens. Cut-off read from the data, not from the text of the source, unless noted: active = inhibition above about 19%; inactive = the rest.

SMILES	TCR-CD3 inh	Tn6 DDE FP	DDE Tn7 FP inh	ABHD4 inh	HTRA1 inh	HTRA1 inh conf	mABHD4 conf	others
CCOC(=O)C1CCN(C(=O)c2cc3c(=O)n4cccc(C)c4nc3s2)CC1	2	0	-2	0	8	.	.
CNc1ccccc(-c2ccc3ccccc3n2)c1=O	9	0	4	36*	38*	4	14
O=C1C(NS(=O)(=O)c2cccs2)=C(N2CCN(c3cccc(Cl)c3)CC2)C(=O)c2ccccc21	-5	6	0	55*	58*	75*	56*
COc1ccccc1-c1ccc2c(c1)C(C)(Cc1ccc(Cl)cc1)C(=O)N2 (stereo unspecified)	5	4	-2	-2	.	.	.
CCCc1nc2c(nnn2Cc2ccccc2)c(=O)[nH]1	.	.	.	.	0	.	.
O=C1OCCOC2CCCc3oc(C4=CCCCC4)c1c32 (stereo unspecified)	5	6	5	2	.	.	.
CCn1c(=O)c2ccccc2n(CC(=O)NC2CCCCC2)c1=O	-3	-7	-2	0	8	.	.
COc1ccc(OC)c(/C=C/c2ccc3cccc(O)c3n2)c1	-4	2	3	-1	-2	.	.
COc1ccc2nc(-c3ccco3)c(-c3ccco3)nc2c1	31*	3	2	57*	52*	33	29	BSA TAMRA ctr=-9;TCR-CD3 conf=31*
Oc1ccc2ccccc2c1/C=C/c1ccc2c(Br)cc(Br)c(O)c2n1	-9	-24	-6	34*	66*	69*	21
O=C1CC(N(O)c2ccccc2)C(=O)N1c1cc(Cl)cc(Cl)c1 (stereo unspecified)	25*	9	-5	45*	40*	36	10	BSA TAMRA ctr=3;TCR-CD3 conf=3
CCOc1ccccc1-n1c(=S)sc2c(=O)n(-c3ccc(C)cc3)c(=S)[nH]c21	0	11	-2	8	-2	.	.
O=C(NCCCN1CCOCC1)C1Nc2ccc(OC(F)(F)F)cc2C2C=CCC12 (stereo unspecified)	-2	0	1	14	28	.	.
CC1CCCCC1NC(=O)COC(=O)c1c2c(nc3ccccc13)/C(=C/c1ccco1)CC2 (stereo unspecified)	10	0	-3	38*	81*	23	20
O=C1c2ccccc2C(=O)c2c(/C=C/N3CCCCC3)ccnc21	7	8	-3	46*	61*	64*	36*
CCOC(=O)c1ccc(Nc2nc(C(=O)OCC)nc3ccccc23)cc1	6	-1	-1	-30	-54	.	.
COc1ccc(CC(=O)NCc2ccc3c(c2)cc(C)n3C)cc1OC	8	0	6	1	8	.	.
O=C(NN1C(=O)/C(=C/C=C/c2ccco2)SC1=S)c1ccccc1O	0	-3	-9	31*	40*	19	-26
O=C1C=C(O)c2c(O)cc(O)c(O)c2C1=O	63*	2	2	84*	78*	56*	57*	BSA TAMRA ctr=-3;TCR-CD3 conf=64*
Cc1c(CC(=O)O)c(=O)oc2cc3occ(-c4ccc(F)cc4)c3cc12	-6	1	2	-1	-2	.	.
CN(C)c1ccc2nc3ccc(=O)cc-3sc2c1	145*	146*	3	113*	58*	79*	56*	BSA TAMRA ctr=123*;TCR-CD3 conf=103*;DDE Tn6 FP ctr=-7;DDE Tn6 confirm=70*
Oc1cc(O)cc(/C=C/c2ccc(O)c(O)c2)c1	14	-2	0	32*	38*	36*	27
CCCCCCn1c(=O)n2n(c1=O)C[C@]1(OC(=O)NCc3ccccc3F)CN(S(=O)(=O)c3ccc(C)cc3)C[C@]1(O)C2	0	-1	5	-29	-40	.	.
Cc1cc(/C=N/Nc2ccc([N+](=O)[O-])cn2)c(C)n1-c1ccc(C(=O)O)cc1	3	1	-2	41*	41*	12	59*
Cc1ccc(CN2C(=O)C(C)Oc3ccc(C)cc32)cc1 (stereo unspecified)	-4	0	0	-5	.	.	.
SMILES	TCR-CD3 inh	Tn6 DDE FP	DDE Tn7 FP inh	ABHD4 inh	HTRA1 inh	HTRA1 inh conf	mABHD4 conf	others
COc1ccc(C(NC(=O)/C=C\c2ccco2)c2ccc(OC)c(OC)c2)cc1 (stereo unspecified)	10	8	-1	1	-21	.	.
S=C(Nc1ccc(N2CCOCC2)cc1)Nc1ccc2nc(-c3ccco3)c(-c3ccco3)nc2c1	9	-6	4	38*	48*	32	42*
Nc1cccc2c(=O)c3ccccc3[nH]c12	18	4	-1	60*	55*	18	41*
CC(C)CC(C(=O)O)N1C(=O)[C@@H]2[C@H](C1=O)[C@@H]1C[C@H]2C(Br)C1Br (stereo partly specified)	-14	2	1	-18	0	.	.
CC[C@@]1(O)C(=O)OCc2c1cc1n(c2=O)Cc2cc3c(N)cccc3nc2-1	7	-8	-1	19	-6	.	.
Cc1ccc(C(=O)NCCCCNC(=O)c2ccc(C)o2)o1	5	-6	-5	1	-5	.	.
Cc1ccc2c(c1)c1ccc3c(c1n2C)C(=O)C=CC3=O	0	-5	-7	68*	40*	62*	85*
O=C1c2ccccc2C(=O)c2c(O)c(O)cc(O)c21	25*	65*	3	73*	72*	71*	61*	BSA TAMRA ctr=44*;TCR-CD3 conf=34*;DDE Tn6 FP ctr=7;DDE Tn6 confirm=88*
O=[N+]([O-])c1ccc(C2CCCC/C2=N\OCc2cccc(F)c2)c([N+](=O)[O-])c1 (stereo unspecified)	7	1	8	-5	-10	.	.
Cc1cc(=O)oc2c1c(C)nn2-c1cccc(Cl)c1	-5	-6	4	7	-3	.	.
Oc1c(Cl)cc(Cl)c2c1NCCC2	5	2	-1	38*	51*	30	37*

Assay outcomes deposited in PubChem BioAssay by The Scripps Research Institute Molecular Screening Center.
